Measured values pooled from the literature.
Compare with care: the assays were run in different laboratories.
Effect on: enzyme activity
Mode: inhibitor
CDK2 with cyclin E: Cyclin-dependent kinase 2, with cyclin E (CDK2, Homo sapiens, UniProt P24941)
CDK2 with cyclin A: Cyclin-dependent kinase 2, with cyclin A (CDK2, Homo sapiens, UniProt P24941)
CDK2 with cyclin E2: Cyclin-dependent kinase 2, with cyclin E2 (CDK2, Homo sapiens, UniProt P24941)

| Compound | target | assay | conditions | remaining activity |
| --- | --- | --- | --- | --- |
| Cc1ccc(Nc2nccc(N(C)c3ccc4c(C)n(C)nc4c3)n2)cc1S(N)(=O)=O | CDK2 with cyclin E |  | 0.5 µM | 96.4% |
| O=C(Nc1cnn(-c2csc(C(=O)NC3COC3)c2)c1)Nc1c(F)cccc1Cl | CDK2 with cyclin E |  | 5 µM | 94.6% |
| COc1cc(Cl)c(C(=O)N[C@@H](CN[C@H]2CC[C@@H](N)CC2)Cc2ccc(C#N)cc2)cc1-c1ccc(CN[C@H](C)c2ccc(C)cc2)o1 | CDK2 with cyclin A |  | 1 µM | 96% |
| Nc1nc(Nc2ccccc2)sc1C(=O)c1c(F)cccc1F | CDK2 with cyclin A |  | 10 µM | 2% |
| CC(C)(C)c1nc2c(s1)c1nc(N)ncc1c1ccc(NS(=O)(=O)c3c(F)cccc3F)c(F)c12 | Cyclin-dependent kinase 2, with cyclin E1 (CDK2, Homo sapiens, UniProt P24941) | radiometric | 1 µM | 93% |
| Cc1sc(C(=O)NC2COC2)cc1-n1cc(NC(=O)Nc2c(F)cccc2Cl)cn1 | CDK2 with cyclin E2 |  | 10 µM | 90.8% |
| Cn1c(=O)n(-c2ccc(C(C)(C)C#N)cc2)c2c3cc(-c4cnc5ccccc5c4)ccc3ncc21 | CDK2 with cyclin A |  | 10 µM | 74% |
| Nc1nc(NC2CCCCC2)sc1C(=O)c1ccccc1 | CDK2 with cyclin A |  | 10 µM | 5% |
| CC(C)(C)c1nc(-c2cccc(NS(=O)(=O)c3c(F)cccc3F)c2F)c(-c2ccnc(N)n2)s1 | Cyclin-dependent kinase 2, with cyclin A2 (CDK2, Homo sapiens, UniProt P24941) | radiometric | 1 µM | 72% |
| Cc1cnc(NC2CCOCC2)nc1-n1cnc(C(=O)NC(CN)c2cc(F)cc(Cl)c2)c1 (centres unmarked) | CDK2 with cyclin A | radiometric | 1 µM | 3% |
| COc1cc(Nc2cnc(C#N)c(O[C@H](C)CN(C)C)n2)ncc1-c1cnn(C)c1 | CDK2 with cyclin A | radiometric | 10 µM | 91% |
| CC(C)(O)[C@H]1CC[C@H](Nc2ccc3ncc(-c4cccc(C(F)(F)F)c4)n3n2)CC1 | CDK2 with cyclin A |  | 1 µM | 96.9% |
| O=C(Nc1cnn(-c2csc(C(=O)NC3COC3)c2)c1)Nc1ccccc1Cl | CDK2 with cyclin E2 |  | 5 µM | 107% |
| Oc1cccc(-c2nc(N3CCOCC3)c3oc4ncccc4c3n2)c1 | CDK2 with cyclin A |  | 10 µM | 94% |
